Measurements taken from ChEMBL document CHEMBL4689842, “EUbOPEN Chemogenomics Library wave 1” (2021).
Where “and” joins values, the source holds several entries; their conditions need not be identical. Equal entries are not always repeated.

Tested on: U2OS
Assay: Multiplex assay against U2OS
Type: toxicity, cell-based
Details: human, 10 µM, compound concentration 10 uM
Method in brief: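 Four dyes were applied at seeding to live cells: Hoechst33342, BioTracker Green Microtubule Cytoskeleton Dye, MitoTracker Red and Annexin V Alexa Fluor 680. Imaging after compound addition used a CQ1 microscope at 37°C and 5% CO2. CellPathfinder machine-learning gating then sorted cells into Hoechst high-intensity objects or normal cells, normal cells into healthy, pyknosed or fragmented nuclei, and pyknosed cells into mitotic or apoptotic, with tubulin, mitochondrial-mass and membrane-permeability phenotypes given as per cents of healthy-nucleus cells.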

In the case of `CCOCCn1cc(C(=O)Nc2ccc(-n3nc(-c4cccnc4)cc3C(F)(F)F)cn2)ccc1=O` [BI 1935], the “Population Apoptotic (%)” value (12 h, replicate 1) is reported as 22% and 50% and 42%, the “Population Healthy Nuclei (%)” value (12 h, replicate 1) is reported as 82% and 63% and 91% and the “Population Hoechst High Intensity Objects (%)” value (12 h, replicate 1) is reported as 4% and 8% and 3%. The “Population Mitotic Cells (%)” value (12 h, replicate 1) was 77% and 50% and 57%, the “Population Normal (%)” value (12 h, replicate 1) was 95% and 91% and 96% and the “Total Cell Count” value (12 h, replicate 1) was 162 and 131 and 216. The “Population Apoptotic (%)” value (12 h, replicate 2) was 28% and 47% and 16%, the “Population Fragmented Nuclei (%)” value (12 h, replicate 2) was 5% and 8% and 12% and the “Population Healthy Nuclei (%)” value (12 h, replicate 2) was 77% and 65%. For the same molecule, the “Population Hoechst High Intensity Objects (%)” value (12 h, replicate 2) was 10% and 7% and 9%, the “Population Mitochondria Different-Phenotype (%)” value (12 h, replicate 2) was 22% and 47% and 19% and the “Population Mitotic Cells (%)” value (12 h, replicate 2) was 71% and 52% and 83%. For the same molecule, the “Population Normal (%)” value (12 h, replicate 2) was 89% and 92% and 90%, the “Total Cell Count” value (12 h, replicate 2) was 89 and 79 and 129 and the “Population Apoptotic (%)” value (24 h, replicate 1) was 42% and 33% and 27%. For the same molecule, the “Population Healthy Nuclei (%)” value (24 h, replicate 1) was 62% and 86% and 91%, the “Population Hoechst High Intensity Objects (%)” value (24 h, replicate 1) was 6% and 3% and the “Population Mitochondria Different-Phenotype (%)” value (24 h, replicate 1) was 51% and 17% and 20%. For the same molecule, the “Population Mitotic Cells (%)” value (24 h, replicate 1) was 57% and 66% and 72%, the “Population Normal (%)” value (24 h, replicate 1) was 93% and 96% and the “Total Cell Count” value (24 h, replicate 1) was 147 and 211 and 291. For the same molecule, the “Population Apoptotic (%)” value (24 h, replicate 2) was 46% and 40% and 66%, the “Population Fragmented Nuclei (%)” value (24 h, replicate 2) was 3% and 9% and the “Population Healthy Nuclei (%)” value (24 h, replicate 2) was 82% and 66%. For the same molecule, the “Population Hoechst High Intensity Objects (%)” value (24 h, replicate 2) was 7% and 8%, the “Population Mitochondria Different-Phenotype (%)” value (24 h, replicate 2) was 27% and 50% and the “Population Mitotic Cells (%)” value (24 h, replicate 2) was 53% and 60% and 33%. The “Population Normal (%)” value (24 h, replicate 2) was 92% and 91%, the “Population Tubulin-Different-Phenotype (%)” value (24 h, replicate 2) was 27% and 44% and 22% and the “Total Cell Count” value (24 h, replicate 2) was 101 and 92 and 149. The “Population Apoptotic (%)” value (48 h, replicate 1) was 51%, the “Population Fragmented Nuclei (%)” value (48 h, replicate 1) was 16% and the “Population Healthy Nuclei (%)” value (48 h, replicate 1) was 64%. For the same molecule, the “Population Hoechst High Intensity Objects (%)” value (48 h, replicate 1) was 10%, the “Population Membrane Permeable-Phenotype (%)” value (48 h, replicate 1) was 15% and the “Population Mitochondria Different-Phenotype (%)” value (48 h, replicate 1) was 26%. For the same molecule, the “Population Mitotic Cells (%)” value (48 h, replicate 1) was 48%, the “Population Normal (%)” value (48 h, replicate 1) was 89% and the “Population Pyknosed Nuclei (%)” value (48 h, replicate 1) was 19%. For the same molecule, the “Population Tubulin-Different-Phenotype (%)” value (48 h, replicate 1) was 51%, the “Total Cell Count” value (48 h, replicate 1) was 178 and the “Population Apoptotic (%)” value (48 h, replicate 2) was 52%. The “Population Fragmented Nuclei (%)” value (48 h, replicate 2) was 7%, the “Population Healthy Nuclei (%)” value (48 h, replicate 2) was 73% and the “Population Hoechst High Intensity Objects (%)” value (48 h, replicate 2) was 4%. The “Population Membrane Permeable-Phenotype (%)” value (48 h, replicate 2) was 17%, the “Population Mitochondria Different-Phenotype (%)” value (48 h, replicate 2) was 30% and the “Population Mitotic Cells (%)” value (48 h, replicate 2) was 47%. The “Population Normal (%)” value (48 h, replicate 2) was 95%, the “Population Tubulin-Different-Phenotype (%)” value (48 h, replicate 2) was 40% and the “Total Cell Count” value (48 h, replicate 2) was 114.
